# Test results from ChEMBL document CHEMBL3751796, “Structure-Based Discovery of Novel Cyclophilin A Inhibitors for the Treatment of Hepatitis C Virus Infections” (J Med Chem, 2015).
# pEC50, pKd: −log10 of the molar value. Activity calls are given as the source filed them. The calls are words filed in the database; no cut-off is given here.
# Key:
# [1] = tested on: Mus musculus; test: Hepatotoxicity in BALB/c mouse assessed as changes in serum alanine transaminase level at 50 mg/kg, iv for 2 weeks by GPT kit assay; type: toxicity, organism-based; settings: in vivo, 336 h
# [2] = species on record: Mus musculus; test: Activation of calcium-dependent calcineurin phosphatase activity in ionomycin-stimulated BALB/c mouse assessed as production of IL-2 at 1 to 10 uM after 24 hrs by ELISA
# Outline: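 Mouse spleen cells, 2 × 10^6/well, stimulated with ionomycin 1 μg/mL and treated with a dose series for 24 h at 37 °C. Media from triplicate wells pooled. IL-2 measured by ELISA and calculated from IL-2 standards.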
# [3] = Selectivity index, ratio of CC50 for mock-infected human Huh7.5 cells to EC50 for recombinant HCV genotype 2a JFH1; design: species or system Huh-7
# Outline: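 Huh7.5 cells infected with JFH1-Luc virus (MOI 0.004, 5 h, 37 °C) in the presence of 3-fold serial dilutions. EC50 came from Renilla luciferase on day 3. CC50 came from MTT viability of mock-infected Huh7.5 cells treated in parallel. SI = CC50/EC50.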
# [4] = tested on: Hepatitis C virus; test: Antiviral activity against HCV infected in human Huh7.5 cells assessed as inhibition of HCV-specific RNA by qRT-PCR method in presence of telaprevir; type: functional, organism-based; settings: Hepacivirus hominis; Huh-7
# [5] = molecular target: T1, Peptidyl-prolyl cis-trans isomerase A (Homo sapiens, UniProt P62937); test: Inhibition of Cyclophilin A in human Huh7.5 cells infected with HCV assessed as reduction in viral RNA replication level at 0.5 to 4 uM by luciferase reporter gene assay; type: cell-based; settings: Huh-7
# Outline: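 Huh7.5 cells infected with JFH1-Luc (Renilla luciferase reporter) virus at MOI 0.004 for 5 h at 37 °C, with or without test chemicals. Renilla luciferase activity was read from cell lysates on day 3 postinfection.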
# Target sequence in this assay (P62937 whole entry, looked up): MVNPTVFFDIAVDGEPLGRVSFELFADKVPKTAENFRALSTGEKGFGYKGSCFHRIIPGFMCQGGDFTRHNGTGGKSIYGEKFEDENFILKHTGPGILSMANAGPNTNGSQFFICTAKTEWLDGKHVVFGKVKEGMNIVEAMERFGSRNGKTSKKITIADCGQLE
# [6] = tested on: Hepatitis C virus; test: Antiviral activity against HCV infected in human Huh7.5 cells assessed as inhibition of IL-8 level by ELISA in presence of IFN-alpha; type: functional, organism-based; settings: Hepacivirus hominis; Huh-7
# [7] = species on record: Mus musculus; test: Inhibition of calcium-dependent calcineurin phosphatase activity in ionomycin-stimulated BALB/c mouse splenocytes assessed as reduction in dephosphorylation of R2 phosphopeptide at 1 to 10 uM preincubated for 20 hrs followed by ionomycin stimulation measured after 4 hrs
# Outline: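 Mouse splenocytes (2 × 10^6 cells/well) were incubated with compound for 20 h, then stimulated with 1 μg/mL ionomycin for another 4 h or left unstimulated. Calcineurin activity was measured by dephosphorylation of RII phosphopeptide using a cellular activity kit.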
# [8] = tested on: Hepatitis C virus; test: Antiviral activity against HCV genotype 1b Con1 infected in human Huh7.5 cells assessed as upregulation of IFN-alpha expression incubated up to 96 hrs by ELISA; type: functional, organism-based; settings: Hepacivirus hominis; isolate Con1; Huh-7
# Outline: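 Con1b replicon cells, 2 × 10^6/well, treated with 2 μM for up to 4 days at 37 °C. Pooled culture media assayed for IL-8 and IFN-α by ELISA.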
# [9] = molecular target: T1, Peptidyl-prolyl cis-trans isomerase A; test: Inhibition of human Cyclophilin A interaction with HCV genotype 1b Con1 NS5B in human Huh7.5 cells at 2 uM by co-immunoprecipitation assay; type: cell-based; settings: Huh-7
# Target sequence in this assay (P62937 whole entry, looked up): as above
# [10] = tested on: Hepatitis C virus; test: Antiviral activity against recombinant HCV genotype 2a JFH1 infected in human […] for 5 hrs measured on day 3 post infection by luciferase reporter gene assay; type: functional, organism-based, Hepacivirus hominis; settings: JFH-1, Huh-7
# Outline: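 Huh7.5 cells infected with JFH1-Luc virus (MOI 0.004) for 5 h at 37 °C with 3-fold serial dilutions of compound. Renilla luciferase read from lysates on day 3 postinfection to derive EC50.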
# [11] = molecular target: Peptidyl-prolyl cis-trans isomerase B (Homo sapiens, UniProt P23284); test: Dissociation rate to Cyclophilin B (unknown origin) by surface plasmon resonance analysis
# Peptidyl-prolyl cis-trans isomerase B, sequence (P23284 whole entry): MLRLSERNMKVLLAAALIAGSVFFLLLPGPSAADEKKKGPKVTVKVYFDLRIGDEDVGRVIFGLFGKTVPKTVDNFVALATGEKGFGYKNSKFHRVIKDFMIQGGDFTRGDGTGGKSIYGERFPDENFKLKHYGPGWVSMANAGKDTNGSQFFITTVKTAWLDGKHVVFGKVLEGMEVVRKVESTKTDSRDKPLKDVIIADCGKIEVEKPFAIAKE
# [12] = molecular target: T1, Peptidyl-prolyl cis-trans isomerase A
# Target sequence in this assay (P62937 whole entry): as the sequence (P62937 whole entry, looked up) above
# [13] = tested on: Hepatitis C virus; test: Antiviral activity against HCV genotype 1b Con1 infected in human Huh7.5 cells assessed as stimulation of ISG15 mRNA expression at 2 uM incubated up to 96 hrs by qRT-PCR method; type: functional, organism-based; settings: Hepacivirus hominis, isolate Con1, Huh-7, TDE = time-dependent effect
# Outline: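 mRNA measured by SYBR Green qRT-PCR using the 2^−ΔΔCT method, normalized to GAPDH and expressed as fold change vs controls.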
smiles,measurement,setting,value
COc1cc(C(C(=O)NC2CCCCC2)N(C(=O)Cc2c[nH]c3ccccc23)c2ccc(C(C)C)cc2)cc(OC)c1OC (stereo not drawn),Activity,[1],Non-toxic
same,Activity,[2],Active
same,Ratio CC50/EC50,[3],>19.2
same,inhibition,[4],Active
same,inhibition,[5],Active
same,inhibition,[6],Active
same,inhibition,[7],inactive
same,Activity,[8],Active
same,inhibition,[9],Active
same,pEC50,[10],5.28
same,koff,[11],8.25 ×10⁻⁴ /s
same,pKd,[12],6.24
same,Activity,[13],tde
